Source: ChEMBL document CHEMBL1806410, “Design and synthesis of pyridine-substituted itraconazole analogues with improved antifungal activities, water solubility and bioavailability” (Bioorg Med Chem Lett, 2011)
Values after ≈ are worked out from the molar mass of the structure shown.

How the values were obtained:
[1] = Half life in rat at 10 mg/kg, po administered as single dose; format: ADME, organism-based; design: dose 10 mg/kg, route oral; details: in vivo
Procedure, shortened: (§1)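 Rats received a single dose of compound, either oral (10 mg/kg) or intravenous (10, 5 or 2.5 mg/kg). Plasma levels were followed, and the reported parameters were Cmax, Tmax, AUC0–t, half-life, clearance and bioavailability (F).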

[2] = Half life in rat at 2.5 mg/kg, iv administered as single dose; format: ADME, organism-based; design: dose 2.5 mg/kg, route intravenous; details: in vivo
Procedure, shortened: (§2)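 Rats received a single iv dose. Drug levels were measured in plasma. Parameters came from the plasma concentration–time data: AUC over 0–t in ng h/mL, clearance (CL) in L/h/kg, and half-life in h.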

[3] = Clearance in rat at 2.5 mg/kg, iv administered as single dose; format: ADME, organism-based; design: dose 2.5 mg/kg, route intravenous; details: in vivo; procedure, shortened: as §2
[4] = Oral bioavailability in rat at 10 mg/kg, administered as single dose; format: ADME, organism-based; details: in vivo; procedure, shortened: as §1
[5] = test system: Salmonella typhimurium; assay: Mutagenic activity in Salmonella Typhimurium assessed as number of revertants colonies after 48 hrs by Ames test; format: toxicity, organism-based; details: salmonella enterica subsp. enterica serovar typhimurium
Procedure, shortened: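 Plate incorporation protocol without S9 mix. About 10^9 bacterial cells in culture medium were mixed with test compound in DMSO and poured onto hardened agar, in triplicate plates. Plates were incubated at 37 °C for 48 h, then revertant colonies were counted and reported as mean ± standard deviation.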

[6] = Acute toxicity in po dosed ICR mouse assessed as mortality after 10 days; format: organism-based; details: in vivo
Procedure, shortened: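 Single oral dose on day 0 at 100, 144, 207, 299, 430 or 619 mg/kg. Animals were watched continuously for 10 days, recording deaths and signs of toxicity. LD50 was calculated by a modified Kaber method.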

[7] = test system: Candida albicans; assay: Antifungal activity against Candida albicans JLC 30364 by broth microdilution method; format: functional
Procedure, shortened: (§3)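 MICs were determined by broth microdilution following NCCLS guidelines (M38-P for filamentous fungi). The panel covered four yeast species and two Aspergillus species, with two strains per species. Itraconazole served as positive control.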

[8] = test system: Candida albicans; assay: Antifungal activity against Candida albicans JLC 31374 by broth microdilution method; format: functional; procedure, shortened: as §3
[9] = test system: Candida parapsilosis; assay: Antifungal activity against Candida parapsilosis JLC 30365 by broth microdilution method; format: functional; details: Lodderomyces parapsilosis; procedure, shortened: as §3
[10] = test system: Candida parapsilosis; assay: Antifungal activity against Candida parapsilosis JLC 30275 by broth microdilution method; format: functional; details: Lodderomyces parapsilosis; procedure, shortened: as §3
[11] = test system: Pichia kudriavzevii; assay: Antifungal activity against Candida krusei JLC 30366 by broth microdilution method; format: functional; procedure, shortened: as §3
[12] = test system: Pichia kudriavzevii; assay: Antifungal activity against Candida krusei JLC 30386 by broth microdilution method; format: functional; procedure, shortened: as §3
[13] = test system: Cryptococcus neoformans; assay: Antifungal activity against Cryptococcus neoformans JLC 50122 by broth microdilution method; format: functional; procedure, shortened: as §3
[14] = test system: Cryptococcus neoformans; assay: Antifungal activity against Cryptococcus neoformans JLC 50123 by broth microdilution method; format: functional; procedure, shortened: as §3
[15] = test system: Aspergillus fumigatus; assay: Antifungal activity against Aspergillus fumigatus JLC 30506 by broth microdilution method; format: functional; procedure, shortened: as §3
[16] = test system: Aspergillus fumigatus; assay: Antifungal activity against Aspergillus fumigatus JLC 30883 by broth microdilution method; format: functional; procedure, shortened: as §3
[17] = test system: Aspergillus flavus; assay: Antifungal activity against Aspergillus flavus JLC 30784 by broth microdilution method; format: functional; procedure, shortened: as §3
[18] = test system: Aspergillus flavus; assay: Antifungal activity against Aspergillus flavus JLC 40437 by broth microdilution method; format: functional; procedure, shortened: as §3
[19] = Solubility of the compound in water at pH 1.2; format: physicochemical; details: water, read-out: solubility
[20] = Cmax in rat at 10 mg/kg, po administered as single dose; format: ADME, organism-based; design: dose 10 mg/kg, route oral; details: in vivo; procedure, shortened: as §1
[21] = Tmax in rat at 10 mg/kg, po administered as single dose; format: ADME, organism-based; design: dose 10 mg/kg, route oral; details: in vivo; procedure, shortened: as §1
[22] = AUC (0 to t) in rat at 10 mg/kg, po administered as single dose; format: ADME, organism-based; design: dose 10 mg/kg, route oral; details: plasma; procedure, shortened: as §1
[23] = AUC (0 to t) in rat at 2.5 mg/kg, iv administered as single dose; format: ADME, organism-based; design: dose 2.5 mg/kg, route intravenous; details: plasma; procedure, shortened: as §2

## CC(C)(CO)Cn1ncn(-c2ccc(N3CCN(c4ccc(OC[C@H]5CO[C@](Cn6cncn6)(c6ccc(F)cc6F)O5)cc4)CC3)cn2)c1=O
[1]
  half-life: 3.41 h
[2]
  half-life: 2.3 h
[3]
  clearance: 36.7 mL/min/kg
[4]
  bioavailability: 42.2%
[5]
  Activity: Non-toxic
[6]
  LD50 at 240 h: 278 mg/kg
[7]
  MIC: 0.0156 µg/mL (≈ 0.0222 µM)
[8]
  MIC: 0.0156 µg/mL (≈ 0.0222 µM)
[9]
  MIC: < 0.0156 µg/mL
[10]
  MIC: < 0.0156 µg/mL
[11]
  MIC: < 0.0156 µg/mL
[12]
  MIC: < 0.0156 µg/mL
[13]
  MIC: < 0.0156 µg/mL
[14]
  MIC: < 0.0156 µg/mL
[15]
  MIC: 0.03 µg/mL (≈ 0.0426 µM)
[16]
  MIC: 0.03 µg/mL (≈ 0.0426 µM)
[17]
  MIC: < 0.0156 µg/mL
[18]
  MIC: < 0.0156 µg/mL
[19]
  solubility: 190 µg/mL (≈ 270 µM)
[20]
  Cmax: 297 ng/mL
[21]
  Tmax: 3 h
[22]
  AUC(0-t): 1900 ng·h/mL
[23]
  AUC(0-t): 1120 ng·h/mL
